2 molecules from ChEMBL document CHEMBL1155263, “Anti-tumor and anti-angiogenic activity of novel hydantoin derivatives: Inhibition of VEGF secretion in liver metastatic osteosarcoma cells” (Bioorg Med Chem, 2009) can be followed below.

The source made the active and inactive calls. No cut-off for these calls is given here.

The test system of one assay is OVSAHO. The assay can be described thus: Antiproliferative activity against human OVSAHO cells after 48 hrs. In kind it is functional, cell-based. The procedure, abridged: (§1)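 Cells seeded at 15,000/well and incubated overnight at 37 °C, then switched to medium containing compound in µg/mL concentrations. Incubation was 48 h at 37 °C, 5% CO2, then 2 h with WST-type TetraColor One. A450 gave % viability, reported as % inhibition of proliferation, mean of four replicates.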

Assay [1] in a line: (§2) Antiproliferative activity against VEGF expressing mouse LM8G7 cells assessed as cell index every 10 mins by RT-CES method. In kind it is functional, cell-based. The procedure, abridged:
(§3)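 LM8G7 seeded at 10,000 cells/well on electronic-sensing e-plates; about 24 h later, in log phase, medium with various compound concentrations or DMSO control was added. Impedance cell index was recorded every 10 min and plotted against time. IC50 was obtained by non-linear regression of concentration–response curves.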

Assay [2] concerns LM8G7. The assay is described as §2. In kind it is functional, cell-based. The method in brief: as §3
Another assay concerns LM8. The assay can be described thus: Antiproliferative activity against mouse LM8 cells after 48 hrs. In kind it is functional, cell-based. The procedure, abridged:
as §1

The next assay has as its system SK-OV-3. The assay can be described thus: Antiproliferative activity against human SKOV3 cells after 48 hrs. It counts as functional, cell-based. The procedure, abridged:
as §1

The subject of assay [3] is LM8G7. Nature of the assay: Antiproliferative activity against mouse LM8G7 cells after 48 hrs. It counts as functional, cell-based. The method in brief:
as §1

A short description of assay [4]: Inhibition of VEGF secretion in mouse LM8G7 cells at 56 uM after 48 hrs by immunoassay. It counts as functional. The following applies: LM8G7, 48 h. The procedure, abridged: (§4)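 LM8G7 (1 × 10⁶ cells/well) in 6-well plates were incubated 24 h, then given serum-free medium with compound at 56, 102 or 204 µM for 48 h at 37 °C. Supernatant was centrifuged 5000 rpm, 5 min, 4 °C and protein measured by BCA. Mouse VEGF was quantified by sandwich ELISA against a recombinant VEGF standard (HRP detection, A450).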

The nature of assay [5]: Inhibition of VEGF secretion in mouse LM8G7 cells at 102 uM after 48 hrs by immunoassay. It counts as functional. The following applies: LM8G7, 48 h. The method in brief: as §4
Assay [6] in a line: Inhibition of VEGF secretion in mouse LM8G7 cells at 204 uM after 48 hrs by immunoassay. It counts as functional. The following applies: LM8G7, 48 h. The method in brief: as §4
The test system of a further assay is Endothelial cell. The assay can be described thus: Antiangiogenic activity in mouse endothelial cells assessed as inhibition of tube formation at 50 uM after 18 hrs by microscopic analysis in presence of VEGF. It counts as functional, cell-based. The method in brief:
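UV♀2 mouse endothelial cells, 100 µL suspension at 4 × 10⁵ cells/mL, seeded onto Matrigel solidified 30 min at 37 °C, with or without compound (50 µM) and VEGF (2 ng/mL); DMSO 0.1% vehicle. After 18 h, reorganization of the sub-confluent monolayer into capillary-like tubes in 3-D Matrigel was photographed by light microscopy.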

For orientation: IC50 means the midpoint of a concentration-inhibition curve. In the case of `CS(=O)(=O)c1ccc(CN2C(=O)NC3(CC4CCC(C3)N4Cc3cccc(F)c3)C2=O)cc1` (stereo unspecified), the result with OVSAHO, with LM8, with SK-OV-3 and in the assay on LM8G7 [3] was Active. The IC50 in assay [1] is 102 µM. Also, the Activity entry in the assay on LM8G7 [2] is “Dose-dependent effect”.
For orientation: inhibition means the percentage by which the read-out fell short of the control. As for `CS(=O)(=O)c1ccc(CN2C(=O)NC3(CC4CCC(C3)N4Cc3ccc(F)c(F)c3)C2=O)cc1` (stereo unspecified), 56 µM produced 23.8% inhibition in assay [4]. In addition, the result in the assay with OVSAHO, with LM8, in the assay with SK-OV-3 and with LM8G7 [3] was Active. The same molecule gave an inhibition at 102 µM in assay [5] of 46.7%. In assay [1], the half-maximal inhibitory concentration (IC50) came out at 13 µM. Further, the Activity result with LM8G7 [2] was “Dose-dependent effect”. The molecule also showed an inhibition at 204 µM in [6] of 63.9%. Further, in the assay with Endothelial cell, the inhibition result was “Active”.
